Experimental data as given in PubChem BioAssay AID624204 (Sanford-Burnham Center for Chemical Genomics, 2012).
Screen size: about 360,000 compounds; about 770 (0.21%) were called active.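 Rule for the calls: active = inhibition at least 30% at 10 µM, raw YFP signal under a set limit, fluorescence ratio 0.5 to 1.5; inactive = the rest.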 Only a selection was taken, and actives are over-represented in it overall.

target: Sentrin-specific protease 1 (Homo sapiens) (UniProt Q9P0U3); assay: blockers of SENP1 SUMO protease activity – biochemical, FRET, uHTS, primary screen (AID 624204); conditions: recombinant SENP1 catalytic domain, CyPet-SUMO1-YPet FRET cleavage; at 10 µM; hits give high values;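 note: 0% = enzyme with DMSO and 100% = no enzyme wells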
In short: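 Test system: human SENP1 catalytic domain; medium: Tris pH 8 buffer plus EDTA, NaCl, BME, BSA, NP40, catalase; incubation: 50 min reaction at room temperature; technique: FRET, CFP and YFP emission; controls: no-enzyme low control and enzyme-plus-DMSO high control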

Sequence of Sentrin-specific protease 1 (Homo sapiens) (Q9P0U3 419-644 limits assumed): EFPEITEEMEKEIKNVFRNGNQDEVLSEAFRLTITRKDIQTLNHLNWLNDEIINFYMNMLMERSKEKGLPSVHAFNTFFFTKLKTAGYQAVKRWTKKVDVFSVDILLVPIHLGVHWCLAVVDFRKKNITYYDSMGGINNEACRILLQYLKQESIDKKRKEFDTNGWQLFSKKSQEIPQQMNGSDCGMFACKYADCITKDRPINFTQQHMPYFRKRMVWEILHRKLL

Structure (SMILES)	inhibition
O=C(CN1CCOCC1)Nc1c(-c2ccccc2)c2cc(Br)ccc2[nH]c1=O	-0.407% (inactive)
CC(C)(C)OC(=O)C[C@@H]1C/C=C\C[C@@H](CC(=O)N[C@@H](CO)Cc2ccccc2)C(=O)N2CCC[C@H]2COC1=O	1.24% (inactive)
c1coc(-c2nc3nc4ccccc4n3nc2-c2ccco2)c1	86.8% (active)
CCOc1ccc(-c2c(C)n([O-])c3c([n+]2=O)CCCC3)cc1	0.993% (inactive)
O=C(CN1CCN(S(=O)(=O)c2ccc(Br)cc2)CC1)Nc1ccccc1C(=O)c1ccccc1	0.864% (inactive)
O=C(CCn1nnc2ccccc2c1=O)N[C@@H](Cc1c[nH]c2ccccc12)C(=O)O	0.24% (inactive)
COC(=O)N/N=C/c1c[n+]([O-])c2ccccc2[n+]1[O-]	58.5% (active)
Cc1ccc(N=C2NC(=O)c3cccc([N+](=O)[O-])c32)cc1	1.42% (inactive)
COc1ccc(NC(=O)CN(C)C(=O)Cc2coc3cc(C)c(C)cc23)cc1	-6.79% (inactive)
COC(=O)C(C)N=Cc1ccccc1 (configuration not stated)	3.52% (inactive)
CCCCN(C(=O)CSCC(=O)Nc1ccc(OC)cc1)c1c(N)n(CCC)c(=O)[nH]c1=O	-2.42% (inactive)
C[C@@H]1C[C@@H]2O[C@H]2/C=C\C=C\C(=O)Cc2c(Cl)c(O)cc(O)c2C(=O)O1	-2.26% (inactive)
O=[N+]([O-])/C(N=Nc1ccccc1)=N\Nc1ccccc1	0.203% (inactive)
O=C(COc1ccc(/C=N/NS(=O)(=O)c2ccccc2)cc1)NCCc1ccccc1	3.48% (inactive)
Nn1c(SCC(=O)Nc2nccs2)nncc1=O	2.89% (inactive)
CC1(C)CN(c2ccc(-c3ccnc4ncnn34)cc2)C1=O	-1.93% (inactive)
O=C(NCCC1CCCCN1S(=O)(=O)c1cccs1)C(=O)Nc1ccc(F)cc1F (configuration not stated)	0.809% (inactive)
CCOC(=O)N(C)c1c(CC)nc2c(OCc3ccccc3C(=O)OC)cccn12	0.268% (inactive)
COc1ccc(OC)c(C2C3=C(N=c4s/c(=C\c5cccc(O)c5)c(=O)n42)c2ccccc2CC3)c1 (configuration not stated)	45.9% (active)

Structure (SMILES)	inhibition
O=C(Nc1cccc(OCC(=O)N2CCOCC2)c1)C1CCCCC1	-0.72% (inactive)
O=C(COC(=O)/C=C/c1ccc(Br)o1)Nc1cccc(S(=O)(=O)N2CCOCC2)c1	-7.92% (inactive)
COc1cc(/C=C2\CCCc3c2nc2ccccc2c3C(=O)O)cc(Cl)c1O	54.9% (active)
CNC(=S)N/N=C/c1ccc(N2CCOCC2)s1	-70.3% (inactive)
Cc1ncc(CO)c(/C=N/NC(=O)c2cccc(S(=O)(=O)N3CCCC3)c2)c1O	-24.8% (inactive)
CC1=CC2=NC(=O)/C(=C/c3coc4ccccc4c3=O)C(=N)N2O1	-38.6% (inactive)
Cc1cccc(C)c1Nc1c(-c2ccccc2O)nc2ncccn12	32.1% (active)
CCNc1nc(N)nc(-c2cc(Cl)ccc2OC)n1	0.684% (inactive)
COc1ccc2c(c1)c(=O)c(C(=O)c1ccc(Cl)cc1)cn2CC(=O)Nc1ccc(F)cc1	-1.49% (inactive)
CCC1([N+](=O)[O-])COC(c2ccc(C(C)C)cc2)OC1 (configuration not stated)	2.7% (inactive)
Cc1cccc(NC(=O)c2ccc3c(=O)n(CC4CCCO4)c(=S)[nH]c3c2)c1 (configuration not stated)	-0.024% (inactive)
Nn1c(Cc2cccc3ccccc23)nnc1SCC(=O)N1CC(=O)Nc2ccccc21	3.32% (inactive)
CCOC(=O)C1CCN(C(=O)CN2C(=O)c3cccnc3Oc3ccc(C)cc32)CC1	0.924% (inactive)
CCN(CC)c1ccc(S(=O)(=O)N2CCOCC2)cc1NC(=O)CSc1cccc[n+]1[O-]	3.85% (inactive)
CC(C)Cn1cnc2c1c(=O)n(CC(O)c1ccccc1)c(=O)n2CC(C)C (configuration not stated)	1.26% (inactive)
CCCNC(=O)c1cc(C2CCCCN2S(=O)(=O)c2ccc(C#N)cc2)on1 (configuration not stated)	2.5% (inactive)
CCOC(=O)[C@H]1[C@H]2COc3ccc(Cl)cc3[C@@H]2N2C(=O)c3cc(C)ccc3NC(=O)[C@@]12C	1.07% (inactive)
O=C1CCC[C@@H]2CC(N3CCCCC3)C[C@@H]3CCN1[C@H]23 (some centres not stated)	-1.06% (inactive)
COC(=O)c1ccc(NC(=O)CSc2nncn2-c2cccnc2)cc1	-5.21% (inactive)

Structure (SMILES)	inhibition
C=CC1=C(C(=O)O)N2C(=O)[C@@H](NC(=O)/C(=N/OCC(=O)O)c3csc(N)n3)[C@H]2SC1	56% (active)
CNc1nccc(-c2ccc(Cl)cc2)c1C#N	-1.17% (inactive)
O=C(N/N=C/c1ccc(Br)o1)c1cncc(Br)c1	0.704% (inactive)
CC(=O)NCC(=O)N1CCC(n2nccc2NC(=O)CCCc2ccccc2)CC1	0.687% (inactive)
O=C(Nc1ccc(F)cc1F)N1CCCN(CCOc2ccccc2)CC1	-1.95% (inactive)
Cn1nnnc1SCC(=O)Nc1ccccc1C(=O)NC1CC1	-4.1% (inactive)
Cn1c(-c2sccc2OCc2cccc(C(F)(F)F)c2)n[nH]c1=S	2.98% (inactive)
CCOC(=O)N1CCN(CC(=O)c2ccc3c(c2)CCN3)CC1	-2.56% (inactive)
CN1CCN(/N=C/c2ccc(-c3ccc([N+](=O)[O-])cc3)o2)CC1	58.4% (active)
CO[C@H]1[C@@H]2C=CO[C@@H](O[C@H]3O[C@@H](CO)[C@H](O)[C@@H](O)[C@@H]3O)[C@@H]2[C@@]2(CO)O[C@@H]12	-2% (inactive)
CC(=O)N(CC(O)CO)c1c(I)c(C(=O)NCC(O)CO)c(I)c(C(=O)NCC(O)CO)c1I (configuration not stated)	-0.483% (inactive)
Cc1nn(-c2ccccc2)c(CC(C)(C)C(=O)O)c1C(=O)O	1.05% (inactive)
O=C(CCNS(=O)(=O)c1cccs1)N1CCN(c2ccc(F)cc2)CC1	7.35% (inactive)
O=C(NCc1cccnc1)c1ccccc1NC(=O)c1c(F)cccc1F	3.29% (inactive)
O=C1CC[C@@H]2CC3(C[C@@H]4CCN1[C@H]24)Nc1cc([N+](=O)[O-])ccc1NC3=NC1CCCCC1 (some centres not stated)	51% (active)
Brc1cc(/C=N/n2cnnc2)oc1Br	2.85% (inactive)
O=C(Nc1ccc2c(c1)OCCO2)C1c2ccccc2OCC(=O)N1Cc1ccccn1 (configuration not stated)	-6.74% (inactive)
CNS(=O)(=O)c1cccc(C(=O)OCCCC(=O)c2ccccc2)c1	0.585% (inactive)
O=[N+]([O-])c1ccc(N=NNc2ccc([N+](=O)[O-])cc2)cc1	67.8% (active)
